Measured values taken from ChEMBL document CHEMBL1141319, “Cinnamic ester derivatives from Oxalis pes-caprae (Bermuda buttercup)” (2007).
The source made the active and inactive calls. No cut-off for these calls is given here.

Key:
[1] = test system: Lactuca sativa; assay: Phytotoxicity against Lactuca sativa assessed as inhibition of root length at 0.1 mM relative to control; type: functional; set-up: scale not given: the % may be the effect or the level left
Summary of the method: (§1)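 Lettuce seeds (cv. Napoli V.F.), selected for uniformity, 25 per 50 mm dish on filter paper with 5 mL test solution in 10 mM MES pH 6. Tested at 10^-4 M, diluted to 10-5–10-7 M. Dishes sealed and kept at 25 °C in the dark, with germination counted daily for 5 days. Seedlings frozen at -20 °C before measuring. Four replicates with parallel controls; results given as % difference from control, Student's t test.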

[2] = test system: Lactuca sativa; assay: Phytotoxicity against Lactuca sativa assessed as inhibition of seed germination relative to control; type: functional; set-up: concentration or dose not given beside the values; summary of the method: as §1
[3] = test system: Lactuca sativa; assay: Phytotoxicity against Lactuca sativa assessed as inhibition of shoot length at 100 uM relative to control; type: functional; set-up: scale not given: the % may be the effect or the level left; summary of the method: as §1
[4] = test system: Lactuca sativa; assay: Phytotoxicity against Lactuca sativa assessed as inhibition of shoot length at 1 to 10 nM relative to control; type: functional, organism-based
[5] = test system: Lactuca sativa; assay: Phytotoxicity against Lactuca sativa assessed as inhibition of shoot length at 0.1 uM to 0.1 mM relative to control; type: functional; set-up: scale not given: the % may be the effect or the level left; summary of the method: as §1
[6] = test system: Lactuca sativa; assay: Phytotoxicity against Lactuca sativa assessed as inhibition of radical length at 0.1 uM to 0.1 mM relative to control; type: functional; set-up: scale not given: the % may be the effect or the level left; summary of the method: as §1
[7] = test system: Lactuca sativa; assay: Phytotoxicity against Lactuca sativa assessed as inhibition of root length upto 0.1 uM relative to control; type: functional, organism-based; summary of the method: as §1
[8] = test system: Lactuca sativa; assay: Phytotoxicity against Lactuca sativa assessed as inhibition of seed germination at 1 to 10 nM relative to control; type: functional, organism-based

SMILES | Activity [1] | Activity [2] | Activity [3] | Activity [4] | Activity [5] | Activity [6] | Activity [7] | Activity [8]
COc1cc(/C=C/C(=O)OCCOC(C)=O)cc(OC)c1OC | >=80% | 10% | 60% | – | – | – | – | –
COc1cc(/C=C/C(=O)Oc2cccc(O)c2)cc(OC)c1O | >=80% | 10% | 60% | – | – | – | – | –
COc1cccc(OC(=O)/C=C/c2cc(OC)c(OC)c(OC)c2)c1 | – | 10% | 60% | – | – | – | – | –
COc1cc(/C=C/C(=O)Oc2cccc(O)c2)cc(OC)c1OC | >=80% | 10% | 60% | – | – | – | – | –
COc1cc(/C=C/C(=O)OCCO)cc(OC)c1O | – | 10% | 30% | – | – | – | – | –
COc1cc(/C=C/C(=O)OCCO)cc(OC)c1OC | – | 10% | 30% | – | – | – | – | –
O=C(/C=C/c1ccc(O)c(O)c1)OCCO | >=80% | 10% | 100% | inactive | 100% | 100% | Active | inactive
